# Measured values of several laboratories.
# Compare with care: the assays were run in different laboratories.
# TYK2 JH1: Non-receptor tyrosine-protein kinase TYK2, JH1 (TYK2, Homo sapiens, UniProt P29597)
# TYK2: Non-receptor tyrosine-protein kinase TYK2 (TYK2, Homo sapiens, UniProt P29597)
# TYK2 JH2: Non-receptor tyrosine-protein kinase TYK2, JH2 (TYK2, Homo sapiens, UniProt P29597)
SMILES,target,effect on,action,technique,concentration,endpoint,value
N[C@H]1CCN(c2nccc(-c3cnn4ncccc34)n2)C1,TYK2 JH1,cell-free assay,,,1 µM,remaining signal,76%
CC(C)(O)[C@H]1CC[C@H](Nc2ccc3ncc(-c4cccc(C(F)(F)F)c4)n3n2)CC1,TYK2,enzyme activity,inhibitor,,1 µM,remaining activity,73.7%
CCOC(=O)c1cc2cc(-c3cc(C(=O)NCc4ccc(C(=O)O)cc4)nn3C)ccc2[nH]1,TYK2 JH1,cell-free assay,,competition with immobilised ligand,0.1 µM,remaining binding,90%
Oc1cccc(-c2nc(N3CCOCC3)c3oc4ncccc4c3n2)c1,TYK2,cell-free assay,,,0.5 µM,remaining signal,73.6%
CC(C)(C)c1nc2c(s1)c1nc(N)ncc1c1ccc(NS(=O)(=O)c3c(F)cccc3F)c(F)c12,TYK2,enzyme activity,inhibitor,radiometric,1 µM,remaining activity,92%
CN(C)C(=O)Cn1cc(-c2nc(C3(c4ccc(-c5cnc(N)nc5)cc4)CC3)no2)cn1,TYK2 JH2,cell-free assay,,competition with immobilised ligand,1 µM,remaining binding,90%
Cc1ccc(C(=O)NCc2ccsc2)cc1C#Cc1cn(C(C)C)c2ncnc(N)c12,TYK2,enzyme activity,inhibitor,,1 µM,activity vs control,49%
O=C(Nc1cnn(-c2csc(C(=O)NC3COC3)c2)c1)Nc1c(F)cccc1Cl,TYK2,enzyme activity,inhibitor,,5 µM,remaining activity,89.3%
CN([C@@H]1CCc2c(CC(=O)O)c3ccccc3n2C1)S(=O)(=O)c1ccc(F)cc1,TYK2 JH1,cell-free assay,,competition with immobilised ligand,1 µM,remaining binding,100%
Cc1cc(NC(=O)c2cccc3cc(-c4cccc5[nH]nc(N)c45)ccc23)ccc1F,TYK2,enzyme activity,inhibitor,,0.1 µM,activity vs control,94%
CCC(=O)N[C@@H]1CC[C@H](C(=O)N(C)c2ccc(-c3nc4ccccc4o3)cc2)C1,TYK2 JH2,cell-free assay,,competition with immobilised ligand,1 µM,remaining binding,100%
CC1CCCN1c1nccc(-c2cnn3ncccc23)n1 (stereo not shown),TYK2,binding,,,1 µM,remaining binding,87%
O=C1CCc2cc(Nc3cc(OC4CCOCC4)c([N+](=O)[O-])cc3Cl)ccc2N1,TYK2 JH2,cell-free assay,,competition with immobilised ligand,1 µM,remaining binding,94%
Cc1cnn2ncc(-c3ccnc(N(C)C)n3)c2c1,TYK2,binding,,,1 µM,remaining binding,32%
COc1cc2nccc(Oc3ccc(NC(=O)c4c5n(n(-c6ccc(F)cc6)c4=O)CCCC5)cc3)c2cc1OC,TYK2,enzyme activity,inhibitor,,0.1 µM,inhibition,-28%
C[C@H]1CCN(c2nccc(-c3cnn4ncccc34)n2)C1,TYK2 JH1,cell-free assay,,,1 µM,remaining signal,63%
Nc1nc(Nc2ccc(S(N)(=O)=O)cc2)nn1C(=O)c1c(F)cccc1F,TYK2,cell-free assay,,,0.5 µM,remaining signal,0.878%
CN(c1nccc(-c2cnn3ncccc23)n1)C1CC1,TYK2 JH1,cell-free assay,,,1 µM,remaining signal,100%
O=C1Nc2ccc(Cl)cc2C1=Cc1cc(Cl)c(O)c(Cl)c1,TYK2,cell-free assay,,,0.5 µM,remaining signal,26.9%
COc1cc2ncnc(Nc3ccc(Oc4ccccc4)cc3C)c2cc1OC,TYK2,enzyme activity,inhibitor,,1 µM,inhibition,7%
CC(=O)N1CCC(c2ccc(C(=O)NC3=NCCN3)cc2C(F)(F)F)CC1,TYK2 JH1,cell-free assay,,competition with immobilised ligand,1 µM,remaining binding,100%
Nc1ncnc2occ(-c3ccc(NC(=O)Nc4cc(C(F)(F)F)ccc4F)cc3)c12,TYK2 JH1,cell-free assay,inhibitor,,20 µM,remaining signal,55%
F[C@@H]1CCN(c2nccc(-c3cnn4ncccc34)n2)C1,TYK2 JH1,cell-free assay,,competition with immobilised ligand,1 µM,remaining binding,100%
O=C(NCc1ncc(C(F)(F)F)cc1Cl)c1ccc2c(c1)C1(CCS(=O)(=O)CC1)[C@H](C1CC1)N2S(=O)(=O)c1ccc(F)cc1,TYK2 JH2,cell-free assay,,competition with immobilised ligand,1 µM,remaining binding,79%
N#CCCc1ccc2c(c1)-c1[nH]c3ccc([N+](=O)[O-])cc3c1CC(=O)N2,TYK2,cell-free assay,,,0.5 µM,remaining signal,48.1%
CS(=O)(=O)Nc1cccc(-c2csc(NC(=O)CSc3nc4nccnc4c(=O)n3CCc3ccccc3)n2)c1,TYK2,enzyme activity,inhibitor,,10 µM,inhibition,-1%
Cn1nc(C(=O)NCc2ccc(C(=O)O)cc2)cc1-c1ccc2[nH]ccc2c1,TYK2 JH2,cell-free assay,,competition with immobilised ligand,0.1 µM,remaining binding,94%
CCCS(=O)(=O)Nc1ccc(F)c(C(=O)c2c[nH]c3ncc(-c4ccc(Cl)cc4)cc23)c1F,TYK2,enzyme activity,inhibitor,,1 µM,inhibition,< 10%
